Source: paper PMC2649372 (Biochemistry, 2008)
Residue numbers refer to the chain shown, from its start. Marks after values point to notes of the source that are not given here.

How the values were obtained:
[1] = target: T1, E129-Nha mutant 5-HT3 receptor (mouse 5-HT3A subunit) (Mus musculus, UniProt Q6J1J7); test: Agonist-induced currents, voltage clamp electrophysiology in Xenopus oocytes; assay type: cell-based
T1 sequence (Q6J1J7 24-483): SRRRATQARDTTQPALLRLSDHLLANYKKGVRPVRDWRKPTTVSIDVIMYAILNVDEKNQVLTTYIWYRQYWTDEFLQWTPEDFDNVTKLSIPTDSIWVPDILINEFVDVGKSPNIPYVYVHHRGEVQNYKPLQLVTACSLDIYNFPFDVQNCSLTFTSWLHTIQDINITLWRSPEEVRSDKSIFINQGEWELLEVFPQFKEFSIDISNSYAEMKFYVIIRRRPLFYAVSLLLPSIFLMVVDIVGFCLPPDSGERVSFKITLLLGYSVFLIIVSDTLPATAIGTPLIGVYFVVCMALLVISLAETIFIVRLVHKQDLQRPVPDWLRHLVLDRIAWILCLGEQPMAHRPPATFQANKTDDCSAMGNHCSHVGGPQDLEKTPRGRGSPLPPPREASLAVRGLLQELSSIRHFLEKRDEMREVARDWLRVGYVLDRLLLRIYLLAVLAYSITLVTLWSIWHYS
Procedure, shortened: (§1)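 Mouse 5-HT3A receptor carrying Nha or Akp, introduced by nonsense suppression. Stage V-VI Xenopus oocytes were co-injected with 5 ng cRNA and 25 ng photodeprotected aminoacyl-tRNA. Controls received tRNA without an amino acid. At 24-72 h, agonist currents were recorded by two-electrode voltage clamp at -60 mV, 22-25 °C, in Ca-free ND96 (pH 7.5).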

[2] = target: E129Q mutant 5-HT3 receptor (mouse 5-HT3A subunit) (Mus musculus, UniProt P23979, E129Q); test: Agonist-induced currents, voltage clamp electrophysiology in Xenopus oocytes; assay type: cell-based; details: NR = no response
Sequence of E129Q mutant 5-HT3 receptor (mouse 5-HT3A subunit) (P23979 24-483 isoform P23979-2 E129Q limits assumed): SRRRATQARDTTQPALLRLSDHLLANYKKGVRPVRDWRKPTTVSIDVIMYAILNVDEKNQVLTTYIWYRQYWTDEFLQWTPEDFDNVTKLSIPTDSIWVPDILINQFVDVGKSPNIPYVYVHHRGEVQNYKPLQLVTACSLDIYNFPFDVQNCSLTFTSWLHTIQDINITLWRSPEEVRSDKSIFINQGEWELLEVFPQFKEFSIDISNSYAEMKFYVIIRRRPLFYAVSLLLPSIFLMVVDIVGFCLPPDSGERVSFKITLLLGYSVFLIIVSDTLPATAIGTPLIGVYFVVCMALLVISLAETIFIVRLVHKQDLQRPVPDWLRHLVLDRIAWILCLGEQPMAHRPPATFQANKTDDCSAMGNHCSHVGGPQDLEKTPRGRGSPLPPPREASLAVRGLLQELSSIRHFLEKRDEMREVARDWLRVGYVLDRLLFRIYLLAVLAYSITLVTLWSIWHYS

[3] = target: T2, N128-Akp mutant 5-HT3 receptor (mouse 5-HT3A subunit) (Mus musculus, UniProt Q6J1J7); test: Agonist-induced currents, voltage clamp electrophysiology in Xenopus oocytes; assay type: cell-based
T2 sequence (Q6J1J7 24-483): T1 sequence (Q6J1J7 24-483)
Procedure, shortened: as §1

[4] = target: E129G mutant 5-HT3 receptor (mouse 5-HT3A subunit) (Mus musculus, UniProt P23979, E129G); test: Agonist-induced currents, voltage clamp electrophysiology in Xenopus oocytes; assay type: cell-based; details: NR = no response
Sequence of E129G mutant 5-HT3 receptor (mouse 5-HT3A subunit) (P23979 24-483 isoform P23979-2 E129G limits assumed): as the sequence (P23979 24-483 isoform P23979-2 E129Q limits assumed) above, with Q106G counted along it

[5] = target: N128-Nha mutant 5-HT3 receptor (mouse 5-HT3A subunit); test: Agonist-induced currents, voltage clamp electrophysiology in Xenopus oocytes; assay type: cell-based; details: SR = small (<100 nA) responses
Procedure, shortened: as §1

[6] = target: T3, N128R mutant 5-HT3 receptor (mouse 5-HT3A subunit) (Mus musculus, UniProt P23979, N128R); test: Agonist-induced currents, voltage clamp electrophysiology in Xenopus oocytes; assay type: cell-based; details: SR = small (<100 nA) responses
T3 sequence (P23979 24-483 isoform P23979-2 N128R limits assumed): T1 sequence (Q6J1J7 24-483) with N105R, L436F

[7] = target: E129K mutant 5-HT3 receptor (mouse 5-HT3A subunit) (Mus musculus, UniProt P23979, E129K); test: as above; assay type: cell-based; details: NR = no response
Sequence of E129K mutant 5-HT3 receptor (mouse 5-HT3A subunit) (P23979 24-483 isoform P23979-2 E129K limits assumed): as the sequence (P23979 24-483 isoform P23979-2 E129Q limits assumed) above, with Q106K counted along it

[8] = test system: Asn128 mutant 5-HT3 receptors (all except Ala and Val); test: Relative efficacy of mCPBG, voltage clamp electrophysiology in Xenopus oocytes; assay type: cell-based, mouse; details: Asn128 mutations
[9] = target: E129A mutant 5-HT3 receptor (mouse 5-HT3A subunit) (Mus musculus, UniProt P23979, E129A); test: Agonist-induced currents, voltage clamp electrophysiology in Xenopus oocytes; assay type: cell-based; details: NR = no response
Sequence of E129A mutant 5-HT3 receptor (mouse 5-HT3A subunit) (P23979 24-489 E129A): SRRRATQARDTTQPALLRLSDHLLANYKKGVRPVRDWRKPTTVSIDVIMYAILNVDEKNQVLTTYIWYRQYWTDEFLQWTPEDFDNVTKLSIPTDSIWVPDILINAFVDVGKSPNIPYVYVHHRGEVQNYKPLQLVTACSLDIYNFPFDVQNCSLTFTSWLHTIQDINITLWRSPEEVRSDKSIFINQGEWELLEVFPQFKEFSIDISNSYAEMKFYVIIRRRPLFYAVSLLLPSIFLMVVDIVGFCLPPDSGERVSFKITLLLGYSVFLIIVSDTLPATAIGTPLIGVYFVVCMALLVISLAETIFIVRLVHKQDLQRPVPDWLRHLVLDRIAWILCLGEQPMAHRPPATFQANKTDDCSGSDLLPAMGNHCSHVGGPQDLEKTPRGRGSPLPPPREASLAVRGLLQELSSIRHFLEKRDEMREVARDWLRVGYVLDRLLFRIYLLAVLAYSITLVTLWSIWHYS

NCCc1c[nH]c2ccc(O)cc12 [5-HT, 5-hydroxytryptamine]
EC50 [1]: 3.5 µM
nH (Hill coefficient) [1]: 1.18 ± 0.12 ^b
pEC50 [1]: 5.45 ± 0.04
nH (Hill coefficient) [2]: 1.55 ± 0.07 ^b
EC50 [3]: 4.6 µM
nH (Hill coefficient) [3]: 1.49 ± 0.06 ^b
pEC50 [3]: 5.33 ± 0.01 ^b

N=C(N)NC(=N)Nc1cccc(Cl)c1 [mCPBG, m-chlorophenylbiguanide]
EC50 [4]: > 100 µM
EC50 [5]: 2.8 µM
nH (Hill coefficient) [5]: 2.18 ± 0.23
pEC50 [5]: 5.55 ± 0.02 ^b
EC50 [1]: 0.56 µM
nH (Hill coefficient) [1]: 1.91 ± 0.60
pEC50 [1]: 6.25 ± 0.07
EC50 [6]: 7.3 µM
nH (Hill coefficient) [6]: 1.93 ± 0.16
pEC50 [6]: 5.14 ± 0.02 ^b
EC50 [7]: > 100 µM
increase of mCPBG Rmax compared to that of WT [8]: 2−19 fold
EC50 [9]: > 100 µM
